Measurements reported in article PMC10691213 (Proceedings of the National Academy of Sciences of the …, 2023).

Assays:
HEK293T cells [1] = assay type: cell-based, human; details: 500 nM anisomycin 1 h
How it was run: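 HEK293T cells were transiently transfected (polyethyleneimine) with FLAG-MLXIPL or TACC1 plasmid. Where indicated, cells were pre-treated with 50 μM SB203580 for 1 h at 37 °C, then given 500 nM anisomycin or 0.001% DMSO vehicle for 1 h at 37 °C. Lysates were clarified and equal protein (BCA) resolved on 5% gels with […] Phos-tag plus 50 μM MnCl2, or by standard SDS-PAGE, then immunoblotted.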

HEK293T cells [2] = experiment: MS analysis of TACC1 / MLXIPL phosphopeptides isolated from HEK293T cells; assay type: cell-based, human; details: serum-starved, 500 nM trametinib pre-treatment 1 h, EGF 5 min

## COc1ccc(C[C@H]2NC[C@H](O)[C@H]2OC(C)=O)cc1 [Anisomycin, anisomycin]
HEK293T cells [1]
  phosphorylation of TACC1 (mobility shift): did not induce phosphorylation

## C[S+]([O-])c1ccc(-c2nc(-c3ccncc3)c(-c3ccc(F)cc3)[nH]2)cc1 (stereo not drawn) [SB203580]
HEK293T cells [1]; 50 μM SB203580 pre-treatment 1 h
  anisomycin-induced MLXIPL phosphorylation (mobility shift): partly dependent on p38α/β

## CC(=O)Nc1cccc(-n2c(=O)n(C3CC3)c(=O)c3c(Nc4ccc(I)cc4F)n(C)c(=O)c(C)c32)c1 [trametinib]
HEK293T cells [2]
  EGF-stimulated TACC1 Ser231 phosphorylation: blocked
